Active and inactive are the calls of the source. The calls are words filed in the database; no cut-off is given here.
Tests used:
[1] = target: Mast/stem cell growth factor receptor Kit (Homo sapiens, UniProt P10721); assay: Inhibition of TEL fused KIT (unknown origin) transfected in mouse BAF3 cells assessed as growth inhibition after 72 hrs by CCK8 assay; format: cell-based
Procedure, shortened: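 TEL-fusion isogenic BaF3 lines were built in-house and grown in RPMI 1640 with 10% FBS and 1% penicillin/streptomycin at 37 °C under 5% CO2. Cells were spun down before use.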

[2] = test system: High affinity nerve growth factor receptor (Homo sapiens), P04629 [G595R]; assay: Inhibition of LMNA fused TRKA G595R mutant (unknown origin) transfected in mouse BAF3 cells assessed as growth inhibition after 72 hrs by CCK8 assay; format: cell-based
High affinity nerve growth factor receptor (Homo sapiens), P04629 [G595R], sequence (P04629 whole entry G595R, looked up, the tested form may be a part): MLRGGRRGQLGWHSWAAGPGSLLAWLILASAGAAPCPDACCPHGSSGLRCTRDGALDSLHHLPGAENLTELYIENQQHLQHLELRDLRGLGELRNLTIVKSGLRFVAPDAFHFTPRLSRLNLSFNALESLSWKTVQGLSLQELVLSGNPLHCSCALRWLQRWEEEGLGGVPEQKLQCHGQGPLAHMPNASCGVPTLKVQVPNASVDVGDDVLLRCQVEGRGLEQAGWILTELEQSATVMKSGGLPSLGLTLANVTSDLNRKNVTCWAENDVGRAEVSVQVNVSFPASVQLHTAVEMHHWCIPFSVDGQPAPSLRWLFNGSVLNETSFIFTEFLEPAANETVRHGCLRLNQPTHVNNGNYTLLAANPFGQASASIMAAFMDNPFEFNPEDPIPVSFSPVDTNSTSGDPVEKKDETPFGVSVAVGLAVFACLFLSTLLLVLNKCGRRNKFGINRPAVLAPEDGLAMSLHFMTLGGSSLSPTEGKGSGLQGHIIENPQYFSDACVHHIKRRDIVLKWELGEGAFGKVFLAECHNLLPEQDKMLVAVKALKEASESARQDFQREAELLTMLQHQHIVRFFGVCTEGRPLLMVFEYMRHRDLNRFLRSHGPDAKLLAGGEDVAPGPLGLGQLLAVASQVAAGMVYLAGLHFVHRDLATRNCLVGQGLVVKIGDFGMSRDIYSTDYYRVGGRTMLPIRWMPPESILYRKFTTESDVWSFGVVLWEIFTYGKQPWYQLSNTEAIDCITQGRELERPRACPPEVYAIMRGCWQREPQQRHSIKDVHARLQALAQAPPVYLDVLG

[3] = target: High affinity nerve growth factor receptor (Homo sapiens, UniProt P04629); assay: Inhibition of TRKA in human KM-12-LUC cells assessed as reduction in TRKA phosphorylation at Y490 residue at 0.01 uM after 2 hrs by Western blot analysis; format: cell-based; conditions: KM12-Luc
High affinity nerve growth factor receptor, sequence (P04629 33-796 limits assumed): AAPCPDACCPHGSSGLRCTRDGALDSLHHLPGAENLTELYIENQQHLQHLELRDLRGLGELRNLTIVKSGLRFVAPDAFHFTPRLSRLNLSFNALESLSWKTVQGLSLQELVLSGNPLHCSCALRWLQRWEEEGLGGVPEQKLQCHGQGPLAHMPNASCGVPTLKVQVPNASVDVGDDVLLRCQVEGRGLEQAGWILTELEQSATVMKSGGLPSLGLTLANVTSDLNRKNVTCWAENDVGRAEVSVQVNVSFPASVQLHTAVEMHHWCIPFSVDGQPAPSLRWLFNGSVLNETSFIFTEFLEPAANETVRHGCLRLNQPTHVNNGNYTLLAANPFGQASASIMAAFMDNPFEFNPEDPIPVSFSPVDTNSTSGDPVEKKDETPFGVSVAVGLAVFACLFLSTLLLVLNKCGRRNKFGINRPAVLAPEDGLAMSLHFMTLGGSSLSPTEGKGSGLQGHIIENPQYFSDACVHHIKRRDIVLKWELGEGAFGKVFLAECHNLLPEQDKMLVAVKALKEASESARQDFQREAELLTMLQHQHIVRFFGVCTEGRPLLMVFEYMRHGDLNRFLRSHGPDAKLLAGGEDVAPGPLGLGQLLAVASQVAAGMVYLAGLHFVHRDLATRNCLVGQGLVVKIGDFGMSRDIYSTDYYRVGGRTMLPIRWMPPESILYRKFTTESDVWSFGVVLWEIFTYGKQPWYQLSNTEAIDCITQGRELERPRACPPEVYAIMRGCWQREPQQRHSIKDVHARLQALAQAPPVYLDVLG
Procedure, shortened: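 KM-12-LUC cells cultured in RPMI 1640 with 10% FBS and 1% penicillin/streptomycin. Serially diluted compound applied for 2 h. Cells collected and lysed, and lysates analysed by western blotting for phospho-TRKA Y490, AKT T308/S473 and ERK1/2 T202/Y204.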

KM12-Luc = assay: Induction of cell cycle arrest in human KM-12-LUC cells assessed as accumulation at G0/G1 phase at 0.01 to 10 uM after 24 hrs by PI/RNase staining based flow cytometric analysis; format: functional; conditions: dose 0.01-10 µM
Procedure, shortened: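 KM-12-LUC cells treated with DMSO or serially diluted compound. Cells fixed in cold 70% ethanol overnight at −20 °C, then stained with PI/RNase buffer. Cell cycle distribution measured by flow cytometry.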

[4] = AUC (0 to t) in mouse at 1 mg/kg, iv; format: ADME, organism-based; design: dose 1 mg/kg; conditions: in vivo
Procedure, shortened: (§1)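 Intravenous and oral arms were run in parallel in each species (mice, Sprague Dawley rats, beagle dogs). Exposure is reported as AUC0-t in ng/mL·h.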

[5] = Apparent volume of distribution in mouse at 10 mg/kg, po; format: ADME, organism-based; conditions: in vivo
[6] = AUC (0 to t) in Sprague-Dawley rat at 1 mg/kg, iv; format: ADME, organism-based; design: dose 1 mg/kg; conditions: in vivo; procedure, shortened: as §1
[7] = Oral bioavailability in Sprague-Dawley rat at 10 mg/kg; format: ADME, organism-based; conditions: in vivo
Procedure, shortened: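 Single-dose PK in mice, Sprague Dawley rats and beagle dogs, given i.v. (1 mg/kg) or p.o. (10 mg/kg mice and rats; 5 mg/kg dogs). AUC0-t, T1/2, Tmax and oral bioavailability (F) derived from plasma profiles.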

[8] = Apparent clearance in Beagle dog at 1 mg/kg, iv; format: ADME, organism-based, Canis lupus familiaris; conditions: in vivo
[9] = Antitumor activity against human […] cells xenografted in nude mouse assessed as tumor growth inhibition at 40 mg/kg, po administered once daily for 10 days relative to control; format: functional; conditions: KM12-Luc, 240 h, time 10 day, read-out: TGI
Procedure, shortened: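 Nu/nu mice given 5 million KM-12-LUC cells in DMEM, 1:1 with matrigel, injected subcutaneously into the right flank; oral gavage started at tumor size 150–200 mm³, 5 mice per group, compound in 0.5% methylcellulose/0.4% Tween 80 in ddH₂O; body weight and tumor volume [(W²×L)/2] measured daily; TGI versus vehicle.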

BaF3 = assay: Antitumor activity against mouse BAF3 cells harboring TEL fused TRKA allografted in nude mouse assessed as tumor growth inhibition at 40 mg/kg, po administered once daily for 10 days relative to control; format: functional; conditions: 240 h, time 10 day, read-out: TGI
Procedure, shortened: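 Nu/nu mice given 1 million BaF3 cells (TEL-TRKA, TEL-TRKB, TEL-TRKC, LMNA-TRKA-F589L or LMNA-TRKA-G667S) in DMEM, 1:1 with matrigel, injected subcutaneously into the right flank; oral gavage began at 200–400 mm³, 5 mice per group, compound in 0.5% methylcellulose/0.4% Tween 80 in ddH₂O, 10 days; tumor volume [(W²×L)/2] and body weight recorded daily; TGI versus vehicle.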

[10] = Toxicity in mouse xenografted with mouse BAF3 cells harboring […] TRKA-G667S mutant assessed as effect on abnormal behaviour at 40 to 80 mg/kg, po administered twice daily for 10 days; format: organism-based; conditions: in vivo, 240 h, dose 40-80 mg/kg, time 10 day
Procedure, shortened: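 nu/nu mice were given subcutaneous right-flank implants in 1:1 DMEM/matrigel: 1 million BaF3 fusion cells or 5 million KM-12-LUC cells. Oral gavage started at 150–200 mm3 (xenograft) or 200–400 mm3 (allograft). Dosing used 40 or 80 mg/kg in HKI vehicle (0.5% methylcellulose/0.4% Tween 80 in ddH2O), with 5 mice per group. Body weight was recorded daily and behaviour observed.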

Mast/stem cell growth factor receptor Kit, sequence (P10721 whole entry, the tested form may be a part): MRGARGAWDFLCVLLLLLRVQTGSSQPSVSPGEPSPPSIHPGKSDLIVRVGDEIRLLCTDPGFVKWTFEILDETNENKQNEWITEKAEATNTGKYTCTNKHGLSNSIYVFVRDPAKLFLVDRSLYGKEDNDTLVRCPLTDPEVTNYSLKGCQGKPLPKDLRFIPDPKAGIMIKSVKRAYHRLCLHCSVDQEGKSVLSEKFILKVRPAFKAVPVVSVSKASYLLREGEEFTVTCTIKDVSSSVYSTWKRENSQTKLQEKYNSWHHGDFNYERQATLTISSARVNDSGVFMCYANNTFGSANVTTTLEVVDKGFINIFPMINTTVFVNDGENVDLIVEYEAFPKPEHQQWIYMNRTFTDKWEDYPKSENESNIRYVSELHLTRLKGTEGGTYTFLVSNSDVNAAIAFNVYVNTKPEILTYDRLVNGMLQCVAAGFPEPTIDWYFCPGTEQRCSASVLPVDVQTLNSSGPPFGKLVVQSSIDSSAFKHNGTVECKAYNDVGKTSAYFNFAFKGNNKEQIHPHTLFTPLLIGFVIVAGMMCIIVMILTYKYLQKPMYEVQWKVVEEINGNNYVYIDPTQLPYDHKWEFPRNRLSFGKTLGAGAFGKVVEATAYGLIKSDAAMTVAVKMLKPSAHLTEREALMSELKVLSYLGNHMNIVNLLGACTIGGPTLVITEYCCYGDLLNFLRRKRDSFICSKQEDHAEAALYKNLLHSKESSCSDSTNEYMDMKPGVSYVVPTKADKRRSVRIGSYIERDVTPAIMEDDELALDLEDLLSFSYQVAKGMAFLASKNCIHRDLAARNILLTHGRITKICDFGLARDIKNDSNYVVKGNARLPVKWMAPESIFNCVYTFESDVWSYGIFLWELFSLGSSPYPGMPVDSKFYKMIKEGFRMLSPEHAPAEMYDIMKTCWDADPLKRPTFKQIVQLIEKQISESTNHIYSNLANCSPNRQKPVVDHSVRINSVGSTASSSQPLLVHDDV

- GI50 [1]: 923 nM
- GI50 [2]: 194 nM
- inhibition [3]: Active
- AUC(0-t) [4]: 748 ng·h/mL
- Vz [5]: 31.567 L/kg
- AUC(0-t) [6]: 393 ng·h/mL
- bioavailability [7]: 26%
- CLz/F [8]: 47.68 mL/min/kg
SMILES: Cc1nc(NC(=O)CN2CCN(C)CC2)sc1-c1ccc2c(/C=C/c3ccccn3)n[nH]c2c1
- Activity (KM12-Luc): Active
- inhibition in vivo at 40 mg/kg/day [9]: 93.4%
- inhibition in vivo at 40 mg/kg/day (BaF3): 52.2%
- Activity [10]: Non-Toxic

Reference: ChEMBL document CHEMBL4765452, “Discovery of (E)-N-(4-methyl-5-(3-(2-(pyridin-2-yl)vinyl)-1H-indazol-6-yl)thiazol-2-yl)-2-(4-methylpiperazin-1-yl)acetamide (IHMT-TRK-284) as a novel orally available type II TRK kinase inhibitor capable of overcoming multiple resistant mutants” (Eur J Med Chem, 2020)
